Results as given in publication PMC7233370 (Journal of medicinal chemistry, 2020).
“Also recorded” adds a separate entry of the source.

Tests used:
[1] = target: T1, GS activity in Rat-1 cell lysates (Rattus norvegicus, UniProt A2RRU1); experiment: GS activity in Rat-1 cell lysates, 14C-glucose incorporation; type: biochemical; conditions: 100 μM compound; 0.75 mg/mL lysate; 0.2 mM UDPG, 1 mM G6P
T1 sequence (A2RRU1 1-738): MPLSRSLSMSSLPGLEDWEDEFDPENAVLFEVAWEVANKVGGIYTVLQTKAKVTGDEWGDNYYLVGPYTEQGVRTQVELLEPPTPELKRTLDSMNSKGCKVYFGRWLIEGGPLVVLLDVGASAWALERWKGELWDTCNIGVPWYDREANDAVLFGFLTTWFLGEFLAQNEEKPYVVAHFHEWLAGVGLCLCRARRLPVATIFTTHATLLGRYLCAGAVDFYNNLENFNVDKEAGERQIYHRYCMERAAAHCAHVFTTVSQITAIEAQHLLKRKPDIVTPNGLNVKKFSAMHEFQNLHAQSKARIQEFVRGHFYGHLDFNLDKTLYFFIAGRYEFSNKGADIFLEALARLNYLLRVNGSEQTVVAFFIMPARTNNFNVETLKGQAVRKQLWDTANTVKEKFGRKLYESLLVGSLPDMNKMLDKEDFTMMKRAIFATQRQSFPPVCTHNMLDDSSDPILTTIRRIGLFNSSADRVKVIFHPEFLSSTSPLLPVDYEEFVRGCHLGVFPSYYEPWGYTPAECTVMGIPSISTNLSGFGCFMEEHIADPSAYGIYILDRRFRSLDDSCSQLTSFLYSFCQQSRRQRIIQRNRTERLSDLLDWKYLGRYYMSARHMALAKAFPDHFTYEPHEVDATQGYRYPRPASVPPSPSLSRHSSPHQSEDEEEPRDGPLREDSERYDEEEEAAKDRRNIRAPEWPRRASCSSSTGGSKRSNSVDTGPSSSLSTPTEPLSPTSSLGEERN
How it was run: (§1)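 Rat-1 fibroblasts were grown in DMEM/10% FBS to confluence. Cells were lysed in EDTA/EGTA/NaF buffer with protease inhibitors, vanadate and Triton, freeze-scraped, sonicated, and the lysate diluted 2-fold. Assay: 50 mM Tris-HCl pH 7.8, 6.7 mg/ml glycogen, 0.2 mM UDPG, 1 mM G6P, 2% DMSO, test compound 100 µM. Read-out: 14C-glucose incorporation as % of DMSO control.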

yGsy2p [2] = target: T2, yGsy2p (Saccharomyces cerevisiae, UniProt P27472); experiment: 14C-glucose incorporation assay, yGsy2p inhibition; type: biochemical; conditions: co-variation of UDPG and inhibitor
T2 sequence (P27472 1-705): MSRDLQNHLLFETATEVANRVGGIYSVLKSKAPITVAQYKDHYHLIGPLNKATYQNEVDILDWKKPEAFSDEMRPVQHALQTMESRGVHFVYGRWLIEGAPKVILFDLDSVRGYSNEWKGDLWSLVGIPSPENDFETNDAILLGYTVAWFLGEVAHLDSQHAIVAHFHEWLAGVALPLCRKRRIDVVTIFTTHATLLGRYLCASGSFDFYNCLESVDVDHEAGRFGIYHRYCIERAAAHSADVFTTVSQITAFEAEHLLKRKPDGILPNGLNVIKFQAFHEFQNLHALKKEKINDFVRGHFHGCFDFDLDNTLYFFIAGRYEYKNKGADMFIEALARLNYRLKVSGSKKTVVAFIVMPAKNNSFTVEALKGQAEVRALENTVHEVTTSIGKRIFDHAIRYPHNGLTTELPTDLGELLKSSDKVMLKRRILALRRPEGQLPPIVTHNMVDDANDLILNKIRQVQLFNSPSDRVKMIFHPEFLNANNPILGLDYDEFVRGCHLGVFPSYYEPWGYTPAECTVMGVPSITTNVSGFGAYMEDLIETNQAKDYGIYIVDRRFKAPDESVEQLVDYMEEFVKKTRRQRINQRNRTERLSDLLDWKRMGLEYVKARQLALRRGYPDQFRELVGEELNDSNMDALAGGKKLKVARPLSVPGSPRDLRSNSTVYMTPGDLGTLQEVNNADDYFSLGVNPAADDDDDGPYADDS

[3] = target: T3, GS activity in HEK293-PTG cell lysates (Homo sapiens, UniProt P13807); experiment: GS activity in HEK293-PTG cell lysates, 14C-glucose incorporation; type: biochemical; conditions: 100 μM compound; 0.15 mg/mL lysate; 0.2 mM UDPG, 1 mM G6P
T3 sequence (P13807 1-737): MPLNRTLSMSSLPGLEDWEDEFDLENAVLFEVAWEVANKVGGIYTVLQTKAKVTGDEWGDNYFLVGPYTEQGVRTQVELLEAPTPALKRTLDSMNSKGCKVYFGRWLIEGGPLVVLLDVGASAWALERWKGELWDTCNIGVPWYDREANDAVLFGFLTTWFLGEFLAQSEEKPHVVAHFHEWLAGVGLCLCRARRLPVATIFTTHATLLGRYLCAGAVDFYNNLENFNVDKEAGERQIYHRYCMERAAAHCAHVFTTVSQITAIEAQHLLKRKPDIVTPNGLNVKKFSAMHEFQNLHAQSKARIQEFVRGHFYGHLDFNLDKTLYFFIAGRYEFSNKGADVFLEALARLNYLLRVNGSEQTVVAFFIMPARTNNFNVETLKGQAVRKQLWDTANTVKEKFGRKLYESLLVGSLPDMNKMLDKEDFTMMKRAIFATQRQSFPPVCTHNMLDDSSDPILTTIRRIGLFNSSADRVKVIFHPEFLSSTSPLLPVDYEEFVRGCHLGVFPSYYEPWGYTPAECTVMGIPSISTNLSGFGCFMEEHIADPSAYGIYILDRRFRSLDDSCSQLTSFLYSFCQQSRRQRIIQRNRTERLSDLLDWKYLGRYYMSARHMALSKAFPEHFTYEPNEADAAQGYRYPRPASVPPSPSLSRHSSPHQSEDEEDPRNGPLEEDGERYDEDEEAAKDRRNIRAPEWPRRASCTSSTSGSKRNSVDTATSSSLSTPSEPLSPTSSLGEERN
How it was run: as §1, with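 “HEK293 cells stably transfected with mouse PTG (hygromycin-selected mixed clones)” for “Rat-1 fibroblasts”, “grown” for “grown in DMEM/10% FBS”, “10-fold.” for “2-fold.”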

hGYS1Δ634S8,11N = target: T4, hGYS1Δ634S8,11N (Homo sapiens, UniProt P13807, S11N/S8N); experiment: 14C-glucose incorporation assay, hGYS1Δ634S8,11N inhibition; type: biochemical; conditions: read-out: inhibition of truncated hGYS1 (hGYS1Δ634S8,11N)
T4 sequence (P13807 1-634 S8N/S11N limits assumed): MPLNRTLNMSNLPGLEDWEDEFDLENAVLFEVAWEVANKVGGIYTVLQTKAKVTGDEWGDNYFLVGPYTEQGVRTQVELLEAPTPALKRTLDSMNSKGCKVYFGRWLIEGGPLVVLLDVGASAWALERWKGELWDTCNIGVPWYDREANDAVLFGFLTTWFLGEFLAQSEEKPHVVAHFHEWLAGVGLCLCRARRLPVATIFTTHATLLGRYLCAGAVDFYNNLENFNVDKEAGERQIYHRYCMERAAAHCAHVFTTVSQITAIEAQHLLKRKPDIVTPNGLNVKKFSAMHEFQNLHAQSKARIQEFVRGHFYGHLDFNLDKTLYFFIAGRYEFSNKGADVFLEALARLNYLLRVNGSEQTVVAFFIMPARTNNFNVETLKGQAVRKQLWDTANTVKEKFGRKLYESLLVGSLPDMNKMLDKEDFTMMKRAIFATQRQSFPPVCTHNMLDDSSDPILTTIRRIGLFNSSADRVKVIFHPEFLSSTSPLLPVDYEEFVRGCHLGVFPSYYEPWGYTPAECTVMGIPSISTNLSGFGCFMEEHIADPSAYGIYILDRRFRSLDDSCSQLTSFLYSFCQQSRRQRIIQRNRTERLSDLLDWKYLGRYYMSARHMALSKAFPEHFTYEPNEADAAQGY

wild-type hGYS1 = target: T5, wild-type hGYS1 (Homo sapiens, UniProt P13807); experiment: 14C-glucose incorporation assay, wild-type hGYS1 inhibition; type: biochemical; conditions: for improvement in potency toward hGYS1 relative to H23: ratio of IC50 values versus H23
T5 sequence (P13807 1-737): T3 sequence (P13807 1-737)

yGsy2p Y513L mutant = yGsy2p Y513L mutant (Saccharomyces cerevisiae, UniProt P27472, Y513L); experiment: Inhibition of yGsy2p active-site mutant Y513L; type: biochemical; conditions: saturating G6P (7.2 mM)
Sequence of yGsy2p Y513L mutant (P27472 whole entry Y513L): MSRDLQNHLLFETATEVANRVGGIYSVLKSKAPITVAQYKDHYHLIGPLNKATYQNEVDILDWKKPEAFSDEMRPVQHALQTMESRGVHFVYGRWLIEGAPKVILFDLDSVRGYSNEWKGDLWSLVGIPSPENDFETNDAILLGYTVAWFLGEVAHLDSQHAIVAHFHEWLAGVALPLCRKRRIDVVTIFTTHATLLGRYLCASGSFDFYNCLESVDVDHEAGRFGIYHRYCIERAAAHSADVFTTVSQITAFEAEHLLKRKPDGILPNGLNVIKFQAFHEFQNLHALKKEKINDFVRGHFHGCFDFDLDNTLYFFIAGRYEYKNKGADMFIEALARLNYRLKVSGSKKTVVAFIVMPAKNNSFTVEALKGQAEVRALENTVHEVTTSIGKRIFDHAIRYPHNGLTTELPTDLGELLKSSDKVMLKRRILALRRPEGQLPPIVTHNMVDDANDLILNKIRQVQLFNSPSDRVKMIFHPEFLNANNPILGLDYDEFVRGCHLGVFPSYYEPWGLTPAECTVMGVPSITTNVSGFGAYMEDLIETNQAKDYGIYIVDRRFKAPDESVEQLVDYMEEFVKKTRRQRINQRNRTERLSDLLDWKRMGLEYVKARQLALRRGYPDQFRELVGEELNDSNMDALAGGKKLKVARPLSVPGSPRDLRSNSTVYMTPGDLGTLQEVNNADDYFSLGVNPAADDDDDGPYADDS

yGsy2p [4] = target: T2, yGsy2p; experiment: Fluorescence polarization competitive displacement of tracer from yGsy2p; type: binding
How it was run: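 Fluorescein-labelled glucosamine-6-phosphate tracer at 20 nM final with 4.2 µM yeast Gsy2p in 15 mM Tris-HCl pH 7.8, 15 mM NaCl. Unlabelled G6P titrated from 0.68 µM to 40 mM. Incubated 10 min at 25°C, then polarization read (ex 485/em 535 nm, mP). EC50 of the displacement fit taken as Kd. Triplicate.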

yGsy2p [5] = target: T2, yGsy2p; experiment: Activation of yGsy2p by G6P, 14C-glucose incorporation assay; type: biochemical
How it was run: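 His-tagged yeast Gsy2p was expressed in E. coli BL21(DE3) and purified by Ni-NTA then Q-Sepharose. Radiochemical 14C-glucose incorporation assay run at varied G6P. % activation was fitted to a hyperbolic binding equation to give AC50. Done in triplicate.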

hGYS1 [6] = target: T6, hGYS1 (Homo sapiens, UniProt P13807); experiment: Fluorescence polarization displacement of tracer from hGYS1; type: binding; conditions: FP assay with hGYS1
T6 sequence (P13807 1-737): T3 sequence (P13807 1-737)

hGYS1 [7] = target: T6, hGYS1; experiment: Activation of hGYS1 by G6P or GlcN6P, 14C-glucose incorporation assay; type: biochemical
How it was run: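 Full-length human GYS1 was expressed in insect cells. Radiochemical 14C-glucose incorporation assay run at varied G6P or GlcN6P. % activation was plotted against activator concentration and fitted to a hyperbolic binding equation to give AC50. Done in triplicate.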

yGsy2p [8] = target: T2, yGsy2p; experiment: Fluorescence polarization saturation binding of tracer to yGsy2p
How it was run: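 Yeast Gsy2p titrated from 0 to 50 µM against 20 nM final fluorescein-labelled glucosamine-6-phosphate tracer in 15 mM Tris-HCl pH 7.8, 15 mM NaCl. Incubated 10 min at 25°C, then polarization read (ex 485/em 535 nm, mP). Saturation curve fitted to a hyperbolic equation for Kd. Triplicate.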

COc1cc(-c2c(-c3ccccc3)ncn2CCC2CCCN2C)ccc1O (racemic) [Compound H23, (rac)-2-methoxy-4-(1-(2-(1-methylpyrrolidin-2-yl)ethyl)-4-phenyl-1H-imidazol-5-yl)phenol]
reduction of synthase activity in Rat-1 cell lysate [1]: did not significantly inhibit | mode of inhibition of yGsy2p with respect to varied UDPG (yGsy2p [2]): competitive | reduction of synthase activity in HEK293-PTG cell lysate [3]: did not significantly inhibit | inhibition at 100 µM (hGYS1Δ634S8,11N): > 20%

O=C(O)CCc1ccc(-c2ccccc2)n1-c1ccc(O)cc1 [Compound 7]
improvement in potency toward hGYS1 relative to H23 (wild-type hGYS1): 2 fold | reduction of synthase activity in Rat-1 cell lysate [1]: did not significantly inhibit | reduction of synthase activity in HEK293-PTG cell lysate [3]: did not significantly inhibit

Cc1[nH]nc(-c2ccc(O)c(O)c2O)c1-c1ccc(Cl)cc1 [Compound 11]
improvement in potency toward hGYS1 relative to H23 (wild-type hGYS1): 16 fold

Oc1ccc(-c2c(-c3ccc(O)c(O)c3O)n[nH]c2C(F)(F)F)cc1 [Compound 23, 4-(4-(4-hydroxyphenyl)-3-(trifluoromethyl)-1H-pyrazol-5-yl)pyrogallol]
improvement in potency toward hGYS1 relative to H23 (wild-type hGYS1): more than 300 fold | mode of inhibition for wild-type hGYS1 (wild-type hGYS1; versus UDPG): competitive | inhibition of Y513L mutant compared with wild-type yGsy2p (yGsy2p Y513L mutant): compromised; also recorded: decreased potency

O=C[C@H](O)[C@@H](O)[C@H](O)[C@H](O)COP(=O)(O)O [Compound G6P, glucose-6-phosphate]
Kd (yGsy2p [4]): 70.9 ± 3.6 µM | AC50 (yGsy2p [5]): 98.1 ± 3.1 µM | displacement of GlcN6P-coupled fluorophore or fluorophore alone from hGYS1 (hGYS1 [6]): unable to displace | AC50 (hGYS1 [7]): 1.6 ± 0.1 mM

N[C@H]1C(O)O[C@H](COP(=O)(O)O)[C@@H](O)[C@@H]1O (stereo partly drawn) [GlcN6P, glucosamine-6-phosphate]
AC50 (hGYS1 [7]): 5.9 ± 0.1 mM

O=C(CSCCC(=O)N[C@@H]1[C@@H](O)[C@H](O)[C@@H](COP(=O)(O)O)O[C@H]1O)Nc1ccc(-c2c3ccc(=O)cc-3oc3cc(O)ccc23)c(C(=O)O)c1 [GlcN6P-fluorescein-5-Ex]
Kd (yGsy2p [8]): 7.6 ± 0.7 µM

O=c1ccn([C@@H]2O[C@H](COP(=O)(O)OP(=O)(O)O)[C@@H](O)[C@H]2O)c(=O)[nH]1 [UDP, reference compound]
mode of inhibition of yGsy2p with respect to varied UDPG (yGsy2p [2]): competitive
